Screening data as filed in PubChem BioAssay.
Shown is part of a subset that was picked to be rich in hits.
H69AR growth 86K – growth inhibitors of human H69AR lung tumor cells; H69AR lung tumor viability, ATP luminescence, 72 h; active compounds read low; AID 598; viability, % at 10 µM; 85,000 compounds, 6% hits;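 active = viability at or below 40%; inactive = viability above 40%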;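 also: multidrug resistant small cell line overexpressing MRP-1 efflux transporter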
Fibroblast inh – blocks proliferation of human lung fibroblasts; LL 47 human lung fibroblast viability, ATP luminescence; active compounds read low; viability, % at 10 µM; 85,000 compounds, 1.1% hits;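 active = viability at or below 50% in the single dose screen; inactive = viability above 50%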;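 also: compound exposure lasted 72 h before the ATP readout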
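test system = LL 47 human lung fibroblasts | amount = 1,150 fibroblasts seeded per well | medium = 15% FBS in IMEM | times = overnight cell rest, 72 h compound treatment at 37 °C | measured by = CellTiter-Glo luminescence measuring cellular ATP | read-out = viability percentage against median untreated-cell control | benchmarks = cell-only wells, no compound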
HCT116 bCat-KO – beta-catenin-lacking colon tumor cell growth suppression; AID 818; HCT116 beta-catenin knockout viability, CellTiter-Glo, 60 h; active compounds read low; 140,000 compounds, 1.5% hits; viability, % at 10 µM;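 active = viability at or under a set limit, the compound median less 4 SD, cut at about 6% in these data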
PTEN del growth – growth suppressors of cells with PTEN tumor suppressor deletion; HCT116 PTEN-null viability, CellTiter-Glo, 60 h; active compounds read low; viability, % at 10 µM; 140,000 compounds, 1.2% hits;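 active = viability at or below a set limit, 4 SD under the median of all tested compounds, cut at about 3.7% in these data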;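 also: PTEN knockout HCT116 line with beta catenin targeted HCT116 as companion control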
HUVEC prolif 384 – human endothelial cell proliferation inhibition; HUVEC proliferation, CellTiter-Glo luminescence, 72 h; active compounds read low; viability, % at 10 µM (by protocol); 86,000 compounds, 1.1% hits; AID 648;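 active = viability at or below 30%; inactive = viability above 30%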
A number is an active result; n = inactive; x = not tested or not shown.

SMILES | H69AR growth 86K | Fibroblast inh | HCT116 bCat-KO | PTEN del growth | HUVEC prolif 384
Cc1ccsc1/C=C1\SC(N2CC(C)OC(C)C2)=NC1=O (configuration not stated) | x | x | n | n | x
CCCc1nnc(NC(=O)CCC(=O)N2CCN(C3c4ccccc4-c4ccccc43)CC2)s1 | x | x | n | n | x
COc1ccc(N2CCN(C(=O)Cn3nnc(-c4ccc(OC)c(OC)c4)n3)CC2)cc1 | 15 | n | n | n | n
Cc1ccccc1NC(=O)C1CCN(c2cc(-c3ccccc3)nc3ncnn23)CC1 | 37 | n | n | n | n
COC(=O)c1cc(=O)nc2sc(-c3ccc(F)cc3)nn12 | 36 | n | n | n | n
COc1ccccc1-c1c(C)nn2c(N3CCN(Cc4ccccc4)CC3)cc(C)nc12 | n | n | n | n | n
Cc1ccc(OCCn2c(=O)cnc3ccccc32)cc1 | 19.0 | n | n | n | n
c1ccc(Nc2ccccn2)cc1 | n | n | n | n | n
Cc1sc(NC(=O)c2cc(-c3ccc(Cl)cc3)nc3ccccc23)c(C(N)=O)c1C | x | x | 3.9 | 1.0 | x
Fc1cc(NCc2ccccc2)nc(NCc2ccccc2)n1 | x | x | n | n | x
O=c1[nH]c2cc3c(cc2cc1C(c1nnnn1Cc1ccccc1)N1CCCCCC1)OCCO3 (configuration not stated) | 2.1 | 30 | n | n | n
CCCCN1C(=O)c2ccc(C(=O)NCCN3C(=O)S/C(=C\c4cccnc4)C3=O)cc2C1=O | x | x | n | n | x
CCOC(=O)N1C=CC=C[C@@H]2[C@@H](N3C(=O)c4ccccc4C3=O)C(=O)N21 | x | x | n | n | x
Cc1cc2c(cc1C)CSC(c1ccc3ccccc3c1O)SC2 | 38 | n | n | n | n
Cn1c(CCN2CCN(c3ccccc3)CC2)nc2cc(NC(=O)c3ccco3)ccc21 | 21 | n | n | n | n
Cc1ccc(C(=O)c2ccccc2C(=O)OCC(=O)Nc2cccc([N+](=O)[O-])c2)cc1 | x | x | n | n | x
CC(CCc1ccccc1)NC(=O)C1CCN(S(=O)(=O)N2CCOCC2)CC1 (configuration not stated) | x | x | n | n | x
OC(CN1CCN(c2ccccc2)CC1)c1c[nH]c2ccccc12 (configuration not stated) | 38 | n | n | n | n
CCc1nc(SCc2ccc(C(=O)OC)o2)c2c(=O)n(C)c(=O)n(C)c2n1 | n | n | n | n | n
Cc1cccc(-n2c(C)nc3cc(C(=O)NCc4ccc5c(c4)OCO5)ccc32)c1 | x | x | n | n | x
Cc1cccc(-c2c3c(=O)n(C)c(=O)n(C)c3cn2C2CCCCC2)c1 | 23 | n | n | n | n
Cc1onc(-c2ccccc2Cl)c1C(=O)N1CCN(C(=O)c2ccco2)CC1 | n | n | n | n | n
CN(CC1CCCO1)S(=O)(=O)c1ccc(C(=O)Nc2nc(-c3ccccn3)cs2)cc1 (configuration not stated) | n | 41.5 | 3.9 | n | n
CCOc1ccc(-n2nc3ccc(NC(=O)c4ccc5c(c4)OCCO5)cc3n2)cc1 | 13 | 28 | n | n | n
CCOC(=O)Cn1c(=O)c(-c2ccccc2NCc2ccccc2)nc2ccccc21 | 28 | n | x | x | n
SMILES | H69AR growth 86K | Fibroblast inh | HCT116 bCat-KO | PTEN del growth | HUVEC prolif 384
Cc1cc(NC(=O)c2cccc(S(=O)(=O)N(C)C)c2)n(-c2ccccn2)n1 | 26.4 | n | n | n | n
CCN(CC)CCn1c(=N)n(CCOc2ccccc2)c2ccccc21 | 10.2 | 32.5 | n | n | n
CCc1ccc(/C=N/NC(=O)C(=O)NCCCN2CCOCC2)cc1 | x | x | n | n | x
Cc1cc(C)c2c(n1)nn1c(NCCN3CCOCC3)cc(C)nc21 | n | n | n | n | n
Cc1cccc(C)c1N(CC(O)Cn1c2ccccc2c2ccccc21)S(C)(=O)=O (configuration not stated) | 21.0 | n | n | n | n
CCOc1ccc(C(=O)Nc2cc(C)c3c(=O)oc4ccccc4c3n2)cc1 | 18.9 | n | n | n | 26.4
CCOC(=O)c1c2ccc(OCC(=O)N/N=C/c3ccccc3C(F)(F)F)cc2n2ccccc12 | x | x | 1.5 | 1.9 | x
CCCN(CCC)S(=O)(=O)c1ccc(C(=O)Nc2cc3oc4ccccc4c3cc2OC)cc1 | x | x | n | n | x
Cc1ccc(-c2nn3c(C)nnc3s2)cc1NC(=O)c1ccc(-c2cccc(Cl)c2)o1 | 4.2 | n | n | n | n
CCOC(=O)c1[nH]c(CSc2nnc(-c3ccc(OC)cc3)o2)c(C(=O)OCC)c1C | 18 | n | n | n | n
Cc1cccc(/C=C(\c2nc3ccccc3[nH]2)S(=O)(=O)c2ccccc2)c1 | x | x | 1.9 | 0.9 | x
CCOc1ccc(-c2cc(NC(=O)Cn3ncc4c3-c3ccccc3OC4)on2)cc1OCC | 30 | n | n | n | n
CCCN1C(=O)C(Cc2nc3ccccc3c(=O)n2C)c2ccccc21 (configuration not stated) | 33.4 | n | n | n | n
CCc1nnc(NC(=O)CSc2ncc(-c3ccccc3)n2CC)s1 | n | n | n | n | n
CCCCCCOC(=O)C(C#N)c1nc2ccccc2nc1N1CCOCC1 (configuration not stated) | n | n | n | n | n
C=CCn1c(SCC(=O)NCCOC)nnc1-c1cc2c(s1)CCC(CC)C2 (configuration not stated) | x | x | n | n | x
COc1cc(/C=C2/C(=N)N3C=CSC3=NC2=O)ccc1OCCCOc1c(C)cccc1C | n | n | n | n | n
Cc1ccc(CSc2nnc(-c3ccco3)o2)cc1 | n | n | n | n | n
Cc1cccc(/C=c2\s/c(=C\C(=O)C(C)(C)C)[nH]c2=O)c1 | 6.8 | n | n | n | n
COc1cc(C(=O)Nc2sc3c(c2C#N)CCN(C(C)=O)C3)cc(OC)c1OC | 23.0 | n | n | n | n
Cc1ccccc1-c1noc(-c2ccc(Cl)cc2)n1 | n | n | n | n | n
Fc1ccccc1Cc1nnc2n1N=C(c1ccc(Cl)cc1)CS2 | n | n | n | n | n
Cc1cc(C)c(S(=O)(=O)N2CCCCC2)c(C)c1N(C)S(=O)(=O)c1ccc(Cl)cc1 | x | x | n | n | x
Cn1c(SC2=CS(=O)(=O)c3ccccc32)nc2ccccc21 | 0.6 | 2.2 | 2.5 | 1.4 | n
CCOc1ccc(C2C=C(c3ccc(C)cc3)Nc3nnnn32)cc1 (configuration not stated) | 2.2 | n | n | n | 21.9
SMILES | H69AR growth 86K | Fibroblast inh | HCT116 bCat-KO | PTEN del growth | HUVEC prolif 384
COCCCN(C(=S)Nc1cc(C)cc(C)c1)C(C)c1ccncc1 (configuration not stated) | x | x | n | n | x
CC1CCCCC1NC(=O)c1cc2ccccc2o1 (configuration not stated) | x | x | n | n | x
CC(=O)Nc1cccc(C(=O)/C=C/c2ccc(N(C)C)cc2)c1 | x | x | n | n | x
Cc1cc(NCCN2CCOCC2)n2nc(C)c(-c3ccccc3)c2n1 | 27.3 | n | n | n | n
CCCC(=O)Nc1cc(Cl)ccc1N1CCN(C(=O)CC)CC1 | n | n | n | n | n
Cc1cc(O)c2c(-c3ccccc3)cc(=O)oc2c1 | 39 | n | n | n | n
Cc1ccc(NC(=O)C(Nc2cccc(C)c2)c2ccccc2)cc1 (configuration not stated) | x | x | n | n | x
CCC(c1nnc(SCC(=O)Nc2ccc(Cl)cc2C(F)(F)F)n1C1CCCCC1)N(C)C (configuration not stated) | x | x | n | n | x
COc1ccc(-c2nnn(CC(=O)NC3CCCc4ccccc43)n2)cc1OC (configuration not stated) | 25 | n | x | x | n
